This passage reports inhibition, Activity and IC50 results from ChEMBL document CHEMBL2046296, “Synthesis and antidepressant activity of arylalkanol-piperidine derivatives as triple reuptake inhibitors” (Eur J Med Chem, 2012).

Experiment [1] concerns the target T1, Muscarinic acetylcholine receptor M1 (Homo sapiens) (UniProt P11229).
T1 sequence (whole entry): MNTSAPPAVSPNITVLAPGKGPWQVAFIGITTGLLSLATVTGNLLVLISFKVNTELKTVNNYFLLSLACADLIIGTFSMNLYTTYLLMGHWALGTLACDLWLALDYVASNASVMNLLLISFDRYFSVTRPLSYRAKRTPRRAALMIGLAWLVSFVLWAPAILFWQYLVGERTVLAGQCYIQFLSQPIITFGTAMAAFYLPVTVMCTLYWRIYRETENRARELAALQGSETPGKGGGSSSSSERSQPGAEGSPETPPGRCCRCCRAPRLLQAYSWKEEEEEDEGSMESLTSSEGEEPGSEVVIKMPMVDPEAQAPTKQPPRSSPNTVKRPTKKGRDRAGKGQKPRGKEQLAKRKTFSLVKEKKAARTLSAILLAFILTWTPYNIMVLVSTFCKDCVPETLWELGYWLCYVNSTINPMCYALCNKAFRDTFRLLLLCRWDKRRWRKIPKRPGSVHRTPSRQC
As to the kind of experiment: Displacement of [3H]pirenzepine from human recombinant M1 receptor expressed in CHO cells at 10 uM after 60 mins by liquid scintillation counting. It counts as cell-based. A digest of the protocol: (§1)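 Radioligand binding panel run by a contract lab (CEREP). Percent inhibition of specific radioligand binding was measured at a single primary test concentration of 10.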

The target of experiment [2] is Adrenergic receptor alpha-2 (Rattus norvegicus) (UniProt P22086+P19328+P22909). Description: Displacement of [3H]RX821002 from rat alpha2 adrenergic receptor at 10 uM after 30 mins by liquid scintillation counting. A digest of the protocol:
as §1
(Displacement assays read how much labelled ligand stays bound in the presence of the test substance.)

In experiment [3] the test system is Mus musculus. Description: Antidepressant activity in mouse assessed as decrease in immobility at 50 mg/kg, po administered 30 mins prior to testing by tail suspension test relative to vehicle control. Also on record: scale not given: the % may be the effect or the level left. It counts as functional. A digest of the protocol:
(§2)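 Oral doses of 10–50 mg/kg (three doses) were given once, 30 min before testing. Mice were hung by adhesive tape 1 cm from the tail tip, 75 cm above the tabletop. Immobility was recorded for 5 min, scored blind, 10–12 mice per group, against vehicle controls. One-way ANOVA with Scheffe post hoc test; p<0.05 significant.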

Experiment [4] concerns the target T2, Muscarinic acetylcholine receptor M2 (Homo sapiens) (UniProt P08172).
T2 sequence (whole entry): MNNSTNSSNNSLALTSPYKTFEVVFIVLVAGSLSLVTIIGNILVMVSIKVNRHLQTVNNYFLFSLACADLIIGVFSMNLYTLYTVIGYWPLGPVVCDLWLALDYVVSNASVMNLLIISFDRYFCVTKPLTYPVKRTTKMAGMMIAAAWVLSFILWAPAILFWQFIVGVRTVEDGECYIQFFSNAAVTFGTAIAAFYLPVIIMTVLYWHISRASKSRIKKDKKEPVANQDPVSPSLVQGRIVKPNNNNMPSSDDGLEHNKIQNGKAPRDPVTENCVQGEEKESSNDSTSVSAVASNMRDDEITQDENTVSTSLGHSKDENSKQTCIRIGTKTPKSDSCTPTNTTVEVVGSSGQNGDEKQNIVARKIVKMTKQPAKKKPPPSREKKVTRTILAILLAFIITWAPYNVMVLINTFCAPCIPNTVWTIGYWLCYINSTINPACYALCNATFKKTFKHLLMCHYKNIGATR
Description: Displacement of [3H]AF-DX384 from M2 receptor at 10 uM. A digest of the protocol:
as §1

The target in experiment [5] is Sodium-dependent serotonin transporter (Homo sapiens, UniProt P31645). Description: Inhibition of [3H]serotonin uptake at human SERT expressed in HEK293 cells after 10 min by scintillation counting.
For experiment [6], the system named is Mus musculus. As to the kind of experiment: Antidepressant activity in po dosed mouse assessed as decrease in immobility administered 30 mins prior to testing by tail suspension test relative to vehicle control. It counts as functional, organism-based. An outline of the steps: as §2
Experiment [7] relates to Mus musculus. As to the kind of experiment: Antidepressant activity in mouse assessed as decrease in immobility at 20 mg/kg, po administered 30 mins prior to testing by tail suspension test relative to vehicle control. Also on record: scale not given: the % may be the effect or the level left. It counts as functional. A digest of the protocol: as §2
Experiment [8] concerns the target Sodium-dependent dopamine transporter (Homo sapiens, UniProt Q01959). Description: Inhibition of [3H]dopamine uptake at human DAT expressed in HEK293 cells after 10 mins by scintillation counting.
In experiment [9] the target is D(3) dopamine receptor (Homo sapiens) (UniProt P35462). As to the kind of experiment: Displacement of [3H]Methylspiperone from human recombinant dopamine D3 receptor expressed in CHO cells at 10 uM after 60 mins by liquid scintillation counting. It counts as cell-based. A digest of the protocol: as §1
The target in experiment [10] is T3, 5-hydroxytryptamine receptor 1A (Homo sapiens) (UniProt P08908).
T3 sequence (whole entry): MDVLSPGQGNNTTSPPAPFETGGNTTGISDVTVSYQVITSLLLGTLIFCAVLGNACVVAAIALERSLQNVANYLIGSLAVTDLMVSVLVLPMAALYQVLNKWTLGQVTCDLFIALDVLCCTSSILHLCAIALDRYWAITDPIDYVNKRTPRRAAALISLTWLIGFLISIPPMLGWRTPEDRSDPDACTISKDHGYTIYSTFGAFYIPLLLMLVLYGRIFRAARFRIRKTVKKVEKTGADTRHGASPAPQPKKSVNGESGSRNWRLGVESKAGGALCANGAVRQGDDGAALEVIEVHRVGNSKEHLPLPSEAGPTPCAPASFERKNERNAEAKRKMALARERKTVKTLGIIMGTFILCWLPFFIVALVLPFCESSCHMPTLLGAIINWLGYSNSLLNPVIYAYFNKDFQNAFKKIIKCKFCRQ
Description: Displacement of [3H]8-OH-DPAT from human recombinant 5HT1A receptor expressed in CHO cells at 10 uM after 60 mins by liquid scintillation counting. The format is cell-based. An outline of the steps:
as §1

Experiment [11] concerns the target D(2) dopamine receptor (Homo sapiens) (UniProt P14416). Description: Displacement of [3H]Methylspiperone from dopamine D2 receptor at 10 uM. An outline of the steps: as §1
The target in a further experiment is D(1A) dopamine receptor (Homo sapiens, UniProt P21728). Description: Displacement of [3H]SCH23390 from dopamine D1 receptor at 10 uM. An outline of the steps:
as §1

Experiment [12] concerns Mus musculus. As to the kind of experiment: Antidepressant activity in mouse assessed as decrease in immobility at 10 mg/kg, po administered 30 mins prior to testing by tail suspension test relative to vehicle control. The format is functional. Also on record: scale not given: the % may be the effect or the level left. An outline of the steps:
as §2

Experiment [13] deals with 5-hydroxytryptamine receptor 2A (Homo sapiens) (UniProt P28223). Description: Displacement of [3H]Ketanserin from human recombinant 5HT2A receptor expressed in CHO cells at 10 uM after 15 mins by liquid scintillation counting. It counts as cell-based. A digest of the protocol: as §1
The target of experiment [14] is 5-hydroxytryptamine receptor 5A (Homo sapiens) (UniProt P47898). Description: Displacement of [3H]LSD from 5HT5A receptor at 10 uM. An outline of the steps:
as §1

Chain of Sodium-dependent dopamine transporter (Q01959 whole entry): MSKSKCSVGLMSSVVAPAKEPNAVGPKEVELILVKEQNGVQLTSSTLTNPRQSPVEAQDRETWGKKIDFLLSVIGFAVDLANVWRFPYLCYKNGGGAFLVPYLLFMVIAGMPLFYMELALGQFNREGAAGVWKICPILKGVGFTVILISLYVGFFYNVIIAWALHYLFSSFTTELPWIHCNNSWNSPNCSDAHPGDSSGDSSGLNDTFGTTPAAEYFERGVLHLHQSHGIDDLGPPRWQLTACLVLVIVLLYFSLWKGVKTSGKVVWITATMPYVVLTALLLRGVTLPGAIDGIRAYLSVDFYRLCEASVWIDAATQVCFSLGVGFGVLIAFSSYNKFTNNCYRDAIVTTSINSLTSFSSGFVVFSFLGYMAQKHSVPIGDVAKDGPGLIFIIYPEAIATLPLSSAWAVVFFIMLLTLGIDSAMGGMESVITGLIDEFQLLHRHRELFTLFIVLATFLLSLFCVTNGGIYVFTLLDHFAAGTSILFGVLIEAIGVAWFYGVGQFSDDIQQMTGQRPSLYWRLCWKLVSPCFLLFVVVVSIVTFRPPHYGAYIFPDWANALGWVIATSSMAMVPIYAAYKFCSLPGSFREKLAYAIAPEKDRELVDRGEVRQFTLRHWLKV
Chain of Sodium-dependent serotonin transporter (P31645 whole entry): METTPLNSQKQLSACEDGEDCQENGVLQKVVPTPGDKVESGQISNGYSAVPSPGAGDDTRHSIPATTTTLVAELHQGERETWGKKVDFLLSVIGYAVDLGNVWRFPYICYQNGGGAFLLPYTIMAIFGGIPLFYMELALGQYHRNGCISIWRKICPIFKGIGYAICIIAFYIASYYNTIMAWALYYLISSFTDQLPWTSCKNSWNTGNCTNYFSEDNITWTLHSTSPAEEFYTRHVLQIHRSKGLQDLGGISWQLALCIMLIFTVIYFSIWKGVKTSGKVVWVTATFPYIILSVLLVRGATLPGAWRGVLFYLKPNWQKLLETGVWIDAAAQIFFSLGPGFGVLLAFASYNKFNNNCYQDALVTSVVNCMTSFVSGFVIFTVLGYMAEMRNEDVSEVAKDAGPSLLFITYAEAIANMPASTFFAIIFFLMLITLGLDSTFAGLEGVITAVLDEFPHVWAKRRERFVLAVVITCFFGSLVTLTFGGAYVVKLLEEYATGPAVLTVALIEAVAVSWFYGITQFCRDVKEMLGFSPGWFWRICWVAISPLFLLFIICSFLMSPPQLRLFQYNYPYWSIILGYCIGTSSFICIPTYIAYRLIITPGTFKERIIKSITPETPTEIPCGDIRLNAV
Chain of 5-hydroxytryptamine receptor 2A (Homo sapiens) (P28223 whole entry): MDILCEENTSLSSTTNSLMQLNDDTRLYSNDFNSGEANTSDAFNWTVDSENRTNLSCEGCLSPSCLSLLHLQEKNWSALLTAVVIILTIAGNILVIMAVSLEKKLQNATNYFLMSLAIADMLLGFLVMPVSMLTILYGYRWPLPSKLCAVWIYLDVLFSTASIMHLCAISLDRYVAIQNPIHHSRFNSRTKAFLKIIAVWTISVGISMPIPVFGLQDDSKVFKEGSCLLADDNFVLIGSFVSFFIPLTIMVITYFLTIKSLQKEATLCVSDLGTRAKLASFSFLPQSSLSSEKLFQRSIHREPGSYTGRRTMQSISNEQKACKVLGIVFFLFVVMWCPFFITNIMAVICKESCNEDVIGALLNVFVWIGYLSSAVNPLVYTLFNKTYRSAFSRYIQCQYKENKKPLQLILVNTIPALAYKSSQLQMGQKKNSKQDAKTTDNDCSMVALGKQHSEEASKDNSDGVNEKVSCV
Chain of D(3) dopamine receptor (Homo sapiens) (P35462 whole entry): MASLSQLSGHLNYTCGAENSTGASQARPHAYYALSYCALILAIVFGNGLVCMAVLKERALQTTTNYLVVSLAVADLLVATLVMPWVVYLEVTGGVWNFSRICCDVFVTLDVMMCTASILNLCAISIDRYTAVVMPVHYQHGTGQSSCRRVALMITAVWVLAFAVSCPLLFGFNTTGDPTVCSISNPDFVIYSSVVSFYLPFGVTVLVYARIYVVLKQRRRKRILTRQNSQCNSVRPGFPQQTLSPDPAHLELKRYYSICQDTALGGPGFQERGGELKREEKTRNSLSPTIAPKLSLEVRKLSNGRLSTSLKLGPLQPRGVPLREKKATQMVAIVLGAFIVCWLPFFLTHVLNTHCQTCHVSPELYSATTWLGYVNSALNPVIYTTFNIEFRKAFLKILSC
Chain of D(1A) dopamine receptor (P21728 whole entry): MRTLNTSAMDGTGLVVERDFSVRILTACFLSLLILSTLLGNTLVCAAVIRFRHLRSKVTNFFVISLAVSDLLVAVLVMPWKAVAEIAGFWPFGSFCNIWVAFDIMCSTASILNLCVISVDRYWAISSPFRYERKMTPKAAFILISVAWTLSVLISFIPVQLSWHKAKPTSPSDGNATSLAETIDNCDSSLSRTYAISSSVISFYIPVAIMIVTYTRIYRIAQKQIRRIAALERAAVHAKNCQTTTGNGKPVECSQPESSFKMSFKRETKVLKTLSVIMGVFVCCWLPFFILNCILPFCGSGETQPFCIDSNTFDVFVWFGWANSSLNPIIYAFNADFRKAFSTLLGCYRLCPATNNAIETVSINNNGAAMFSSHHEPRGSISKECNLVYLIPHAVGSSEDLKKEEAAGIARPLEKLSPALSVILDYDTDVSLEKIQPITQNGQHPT
Chain of 5-hydroxytryptamine receptor 5A (Homo sapiens) (P47898 whole entry): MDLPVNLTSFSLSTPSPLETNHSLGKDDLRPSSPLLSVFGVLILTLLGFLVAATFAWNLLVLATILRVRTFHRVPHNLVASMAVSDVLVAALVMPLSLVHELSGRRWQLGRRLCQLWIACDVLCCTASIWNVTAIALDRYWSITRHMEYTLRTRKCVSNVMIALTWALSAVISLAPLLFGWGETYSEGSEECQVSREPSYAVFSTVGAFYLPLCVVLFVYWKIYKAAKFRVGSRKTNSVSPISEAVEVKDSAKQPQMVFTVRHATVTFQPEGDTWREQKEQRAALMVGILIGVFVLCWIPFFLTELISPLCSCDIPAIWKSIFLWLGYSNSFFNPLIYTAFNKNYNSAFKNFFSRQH
Chain of D(2) dopamine receptor (Homo sapiens) (P14416 whole entry): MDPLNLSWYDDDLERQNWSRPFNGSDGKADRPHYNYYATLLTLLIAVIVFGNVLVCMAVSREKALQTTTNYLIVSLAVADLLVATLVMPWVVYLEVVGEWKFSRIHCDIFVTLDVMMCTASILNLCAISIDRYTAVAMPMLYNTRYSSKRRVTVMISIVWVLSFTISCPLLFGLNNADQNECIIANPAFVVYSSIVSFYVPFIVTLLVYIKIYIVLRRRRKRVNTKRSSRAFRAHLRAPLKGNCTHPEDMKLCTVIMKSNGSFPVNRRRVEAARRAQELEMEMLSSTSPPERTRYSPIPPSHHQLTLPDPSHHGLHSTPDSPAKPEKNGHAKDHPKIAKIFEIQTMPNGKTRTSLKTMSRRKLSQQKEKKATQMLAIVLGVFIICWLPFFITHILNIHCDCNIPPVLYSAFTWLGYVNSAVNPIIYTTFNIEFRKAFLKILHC

In general, inhibition refers to the change of the read-out against control, counted positive when it falls. Usually IC50 stands for the concentration at which inhibition is half-maximal. Take `COc1ccc2cc(C(O)CCN3CC=C(Cc4ccccc4)CC3)ccc2c1Cl` (racemic): the inhibition in [1] is 57.8%; in [2], 32.9%; in [4] it was 12.9%; in [9], 11.3%; in experiment [10], 46.5%; in experiment [11], -0.5%. The inhibition at D(1A) dopamine receptor was 27.1%; in experiment [13], 15.6%. The Activity in the experiment on Mus musculus [3] is 57%; in the experiment on Mus musculus [6] it was “Dose-dependent effect”; in the experiment with Mus musculus [7] it was 42%; in the experiment on Mus musculus [12], 21%. Also, the IC50 in experiment [5] was 265 nM; in [8] it was 346 nM.

As for `OC(CCN1CCC(O)(Cc2ccccc2)CC1)c1ccc(Cl)c(Cl)c1` (racemic), the inhibition in experiment [1] was determined as 34.2%; in experiment [2], 43.5%; in [4], 16.5%; in [14], 41.6%; in [9], 4.6%; in experiment [10], 27.3%. Moreover, the inhibition in [11] worked out at 19.2%; at D(1A) dopamine receptor it was 47.9%; in [13] it was 0.9%. Besides, the Activity with Mus musculus [3] is 64%; with Mus musculus [6], “Dose-dependent effect”; in the experiment with Mus musculus [7], 42%; in the experiment on Mus musculus [12], 33%. For the same compound, the values for the IC50 in experiment [5] and in experiment [8] were 337 nM and 564 nM, respectively.

Regarding `OC(CCN1CC=C(Cc2ccccc2)CC1)c1ccc(Cl)c(Cl)c1` (racemic), the inhibition was found to be 10.7% in experiment [1]; 16.2% in experiment [2]; 7.9% in [4]; 10.3% in experiment [9]; 10.3% in experiment [10]; 31.4% in [11]. For the same compound, the inhibition on D(1A) dopamine receptor was 33.3%; in experiment [13], 4.8%. The Activity in the experiment on Mus musculus [3] is 35%; in the experiment with Mus musculus [7], 51%; in the experiment with Mus musculus [12] it was 24%. In addition, the IC50 in [5] amounted to 425 nM; in experiment [8] it was 689 nM.

Regarding `OC(CCN1CC=C(Cc2ccccc2)CC1)c1csc2ccccc12` (racemic), the inhibition in experiment [1] came out at 4.3%; in experiment [2] it was 27.3%; in experiment [4], 3.7%; in experiment [14] it was 33.5%; in [9] it was 3.5%; in experiment [10], 33.4%. In addition, the inhibition in [11] was determined as 4.3%; on D(1A) dopamine receptor it was 35.6%; in experiment [13], 42.6%. In addition, the Activity with Mus musculus [3] is 64%; in the experiment on Mus musculus [6], “Dose-dependent effect”; in the experiment on Mus musculus [7], 51%; in the experiment on Mus musculus [12], 32%. For the same compound, the results for the IC50 in experiment [5] and in experiment [8] were 171 nM and 566 nM, respectively.

For `OC(CCN1CC=C(Cc2ccccc2)CC1)c1cc2ccccc2s1` (racemic), the inhibition was 31.2% in experiment [1]; 32.5% in experiment [2]; 6.5% in experiment [4]; 0.2% in experiment [14]; 1.2% in experiment [9]; 65.4% in [10]. The inhibition in [11] was determined as 10.8%; on D(1A) dopamine receptor, 85.6%; in [13], 31.5%. The Activity in the experiment on Mus musculus [3] worked out at 34%; with Mus musculus [7], 21%; with Mus musculus [12], 14%. The IC50 came to 255 nM in experiment [5] and 491 nM in [8].
